Measured values from PubChem BioAssay.
Values without a mark were called inactive. Results filed as inconclusive are left out. The source made the active and inactive calls.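 Rule for the calls, unless noted: active = cell viability at or below a set limit in both duplicate runs, the limit being the all-compound median minus 4 SD (cut at about 23% in these data, passing the limit was not always enough); inconclusive = no clear call, values can overlap the other calls; inactive = the rest.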

How the values were obtained:
[1] = S. cerevisiae growth inhibition in permissive medium (OD615), pilot counter-assay for S. cerevisiae lifespan shortening project, permissive growth control (AID 705;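 active = growth inhibition above 25% in both replicates, a cutoff set 3 SD above the mean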); settings: OD615, 24 h, at 10 µM, active compounds read high
Outline: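 Material: engineered DeaD yeast; Compound: one dose 10 µM, DMSO 0.25% final; Detection: absorbance (optical density) at 615 nm; Buffer or medium: permissive raffinose/galactose medium; Timing: 24 h exposure, 30 °C.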

[2] = S. cerevisiae growth inhibition in restrictive medium, OD615, pilot screen, restrictive growth control, yeast lifespan reduction project (AID 706;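 active = growth inhibition above a set limit, 3 SD over mean compound inhibition, in both replicates, cut at about 43% in these data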;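 note: modified DeaD lifespan yeast strain shifted to restrictive glucose medium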); settings: OD615, 48 h, at 10 µM, active compounds read high
Outline: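 Buffer or medium: restrictive glucose medium (CSMM-D); test system: modified S. cerevisiae; doses: single dose of 10 µM compound final, 0.25% DMSO; schedule: 48 h compound exposure at 30 °C; detection: absorbance (optical density) measured at 615 nm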

[3] = doxorubicin toxicity protection in MRP-1 cells – H69AR cells, CellTiter-Glo, duplicate, MRP-1 activator project, pilot screen (AID 807;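 active = viability increase at or above a cutoff of the median across tested compounds plus 3 SD, cut at about 8.5% in these data, passing the limit was not always enough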;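 note: compound pretreatment 18-22 h then 72 h combined with doxorubicin; 0% = doxorubicin alone and 100% = vehicle without doxorubicin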); settings: H69AR viability with doxorubicin, CellTiter-Glo luminescence; at 10 µM; active compounds read high
[4] = viability of HCT116 without oncogenic beta-catenin – human colon tumor cells, pilot screen (AID 823); settings: HCT116 beta-catenin knockout viability, CellTiter-Glo, 60 h; at 10 µM; active compounds read low;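 note: 0% = wells killed by 20 µM Hyamine and 100% = untreated DMSO cell wells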
[5] = viability of PTEN-null HCT116 cells – cell-based, HCT116 clonal line, CellTiter-Glo, pilot screen (AID 824;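 active = viability at or below 27.92% in each of two runs, the all-compound median minus 4 SD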;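 note: 0% = 20 µM Hyamine control and 100% = vehicle cell control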); settings: HCT116 PTEN-deleted viability, 60 h, at 10 µM, active compounds read low
[6] = RAM pathway blockade in budding yeast – dse1pr::URA3 reporter, 5-FOA selection, pilot screen (AID 869;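 active = inhibition over a set limit, the all-compound mean plus 3 SD, in both replicate runs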;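 note: 0% = DMSO wells with no growth and 100% = 10 µM 1-NA-PP1 with full growth; RAM network block rescues cells from 5-FOA so hits raise OD615 growth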); settings: S. cerevisiae dse1pr::URA3 5-FOA growth, OD615, 2 d; at 10 µM; active compounds read high; strain carries analog-sensitive mutant Cbk1 kinase
[7] = RAM signaling pathway blockade in yeast – S. cerevisiae, Pdr1DBD-CYC8 efflux-inhibited sensitized strain, primary screen (AID 1298;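 active = RAM network inhibition above 8.4% in each of two replicates, 3 SD over the compound average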;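 note: 0% = DMSO untreated cells without growth and 100% = 10 µM 1-NA-PP1 full growth; higher means more yeast growth rescued from 5-FOA killing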); settings: S. cerevisiae cbk1-as DSE1-URA3 strain, 5-FOA growth OD615, 2 d; at 50 µM; active compounds read high

Compound	growth inhibition [1]	growth inhibition [2]	viability increase [3]	viability [4]	viability [5]	inhibition [6]	RAM network inhibition [7]
CC(=O)/C(C(=N)N1CCN(C(c2ccccc2)c2ccccc2)CC1)=C(\C)O	-2.42%	-7.72%	-2.93%	102%	91.2%	-0.395%	2.41%
O=C(COC(=O)C1CCCO1)Nc1cccc(C(F)(F)F)c1 (configuration not stated)	-22.8%	-15.9%	0%	91.8%	94.5%	1.63%	2.45%
Cc1cc(C)nc(NS(=O)(=O)c2ccc(NC(=O)C3CC(=O)N(c4ccccc4)C3)cc2)n1 (configuration not stated)	-4.82%	7.38%	1.33%	104%	100%	1.81%	3.68%
CCCCOc1ccc(NC(=O)C2CC=CCC2C(=O)O)cc1 (configuration not stated)	-5.44%	-26.4%	-2.19%	81.9%	79.5%	0.51%	0.37%
Cc1ccccc1NC(=O)C1CC(Cl)=CCC1C(=O)O (configuration not stated)	-2.29%	-0.385%	-0.5%	101%	96.9%	1.52%	6.8%
CCOc1ccccc1NC(=O)N1CCCC1C(=O)Nc1ccc(-n2cnnn2)c(C)c1 (configuration not stated)	-11.3%	-16.2%	0.16%	102%	97.9%	1.86%	2.1%
CN1CCCc2cc3c(C(F)(F)F)cc(=O)oc3nc21	-5.06%	5.85%	-1.33%	94.2%	102%	1.14%	1.82%
CCC(Sc1nc(C)cc(=O)[nH]1)C(=O)Nc1ccc(Cl)cn1 (configuration not stated)	-2.36%	26.5%	-3.4%	98.9%	96.7%	1.84%	3.08%
CCn1cc(C(=O)NCCCN2CCC(C)CC2)c2cc(OC)c(OC)cc2c1=O	-7.74%	6.7%	-3.47%	99.3%	92%	1.77%	1.99%
Cc1cc(C)n2nc(S(=O)(=O)NCCc3ccccc3)nc2n1	-6.26%	-8.79%	-0.6%	111%	100%	2.72%	1.3%
COc1ccc(C2C=C(c3ccccc3)Nc3nnnn32)cc1 (configuration not stated)	-5.09%	5.53%	0.19%	95.3%	90.3%	0.855%	5.93%
COc1ccc(NC(=O)C2CCN(S(=O)(=O)c3cccnc3)CC2)cc1Cl	-8.66%	-13.1%	-3.56%	97.3%	100%	1.77%	2.55%
O=C(c1ccco1)N1CCN(c2nc3ccsc3c(=O)s2)CC1	-0.135%	6.59%	-3.19%	97.1%	94.3%	2.1%	5.38%
Cc1cccc(NC(=O)C2CCCN2S(=O)(=O)c2cccc3cccnc23)c1 (configuration not stated)	-13%	-6.59%	-3.17%	85.3%	84%	0.065%	1.73%
O=C(CNC(=O)c1ccco1)OCC(=O)c1ccccc1	-8.55%	3%	-1.3%	97.3%	94.3%	0.98%	0.92%
OCCN1CCN(Cc2cc(Br)cc(Br)c2O)CC1	-18.3%	-14%	-2.23%	92.6%	96.3%	2.87%	-0.43%
COc1ccc(Nc2ccc3c(c2)=NC2(CCCCC2)[N+]=3[O-])cc1	-9.92%	-11.8%	-8.28%	2.19% (active)	1.61% (active)	4.35%	6.69%
CCn1cc(S(=O)(=O)CC(=O)Nc2ccc(C)cc2)c2ccccc21	0.74%	-4.11%	-0.58%	92.7%	93%	1.61%	2.02%

Compound	growth inhibition [1]	growth inhibition [2]	viability increase [3]	viability [4]	viability [5]	inhibition [6]	RAM network inhibition [7]
CCOC(=O)Cn1c(=O)oc2cc(S(=O)(=O)NC3CCCc4ccccc43)ccc21 (configuration not stated)	-9.8%	-15.4%	-0.67%	88.3%	92.2%	4.13%	3.75%
COc1ccc(N2C(=O)C3CCCN3C2c2ccc(C)cc2)cc1 (configuration not stated)	-2.01%	2.53%	-1.95%	97.6%	99.2%	1.94%	-1.51%
O=C1CC(N2CCN(c3nc4ccccc4s3)CC2)C(=O)N1c1ccc(F)cc1 (configuration not stated)	0.4%	0.52%	6.28%	88.7%	94.3%	1.54%	3.67%
CC(=O)N1CCN(c2ccc(NCc3ccc(F)cc3)cc2)CC1	-7.68%	0.705%	-2.9%	90.1%	83.1%	2.81%	2.34%
O=C(NCCN1C(=O)C2C3C=CC(C3)C2C1=O)Nc1cccnc1 (configuration not stated)	-0.65%	-7.67%	-1.57%	96.7%	99.7%	0.445%	1.17%
Cc1cc(NS(=O)(=O)c2ccc(NC(=O)c3cnc4scc(C)n4c3=O)cc2)nc(C)n1	-8.46%	-14.3%	-2.16%	102%	98.5%	1.31%	4.17%
Cn1c(CSc2nc3ccc(Br)cc3[nH]2)nc2ccccc21	-3.63%	12.1%	1.66%	90.8%	85.2%	1.4%	9.55%
O=S(=O)(NC1CCCCC1NCc1ccco1)c1ccccc1 (configuration not stated)	-9.75%	-2.12%	-4.92%	98%	92.6%	1.82%	6.55%
O=C(Nc1cnc2ccccc2c1)c1ccncc1	-8.13%	-8.73%	-2.98%	99.7%	87.1%	2.08%	1.19%
Cc1oc(-c2cccs2)nc1CS(=O)CC(=O)NCCCN1CC(C)CC(C)C1 (configuration not stated)	-8.47%	-12.7%	-1.75%	93.9%	92.4%	2.27%	3.39%
CCN1CCN(C(=O)C2CCN(S(=O)(=O)c3cccc4cccnc34)CC2)CC1	-6.23%	2.11%	-0.43%	108%	96.3%	2.33%	0.98%
C=CCn1c(SCCCc2ccccc2)nc2c1c(=O)[nH]c(=O)n2C	5.96%	6.29%	-5.7%	67.8%	65.2%	0.525%	4.94%
CC1(C)CC(=O)C(C=NC2CCCCC2)=C(O)C1	0.43%	-1.72%	-1.23%	98.7%	94.8%	1.33%	-1.28%
C=Cn1ccnc1P(=S)(c1ccc2c(c1)c1ccccc1n2CC)c1nccn1C=C	-10.3%	-21.9%	-6.67%	16.2% (active)	13.8% (active)	3.5%	6.54%
Cc1cc(Nc2ccc(F)c(Cl)c2)n2nc(C)nc2n1	1.03%	15.8%	-3.61%	97.2%	92.4%	1.94%	0.68%
Cc1ccnc(Nc2nc3ccccc3o2)n1	2.6%	24.6%	-4.36%	62%	57.7%	0.905%	4.15%
CCCCCCn1c(CN2CCN(CCO)CC2)nc2c1c(=O)n(C)c(=O)n2C	-6.85%	-11.2%	-4.86%	86.2%	89.4%	2.5%	2.43%
Cc1ccc(N2CCN(C(=O)c3ccccc3F)CC2)c(C)c1	-12.4%	-14.5%	2.73%	93.3%	91%	-0.61%	4.91%
